HCT116 bCat-KO = primary screen for growth suppressors in beta-catenin knockout HCT116 cells (colon tumor, human); hit rate 1.5% among 140,000; viability, % at 10 µM; AID 818, 2007; HCT116 beta-catenin knockout viability, CellTiter-Glo, 60 h; stronger effect = lower value;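 active means viability at or under a set limit, the compound median less 4 SD, cut at about 6% in these data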;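 further: 0% = Hyamine 1622 control at 20 µM and 100% = untreated cell control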
sdo1 growth = growth rescue of sdo1-depleted yeast, primary screen, S. cerevisiae, bone marrow failure model; S. cerevisiae sdo1-depleted JHY4D growth rescue, OD600 30 h; stronger effect = higher value; pdr5 snq2 efflux-pump mutant strain; z-score at 10 µM; hit rate 0.21% among 140,000; AID 817, 2007;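 active means z-score above 3 at both the 24 hr and the 30 hr optical density reads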;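 further: z-score against mean and SD of all compound wells on the same plate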
Dynein transport = inhibitors of GR-EGFP nuclear translocation, primary screen, dynein cargo transport inhibitor project, imaging, high-content, 3617.4 mouse cells; test concentration mostly 20 µM; stimulated with dexamethasone, 1 µM; stronger effect = lower value; z-score, hits read low; hit rate 0.47% among 220,000;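 active means plate z-score of nuclear minus cytoplasmic receptor signal below a set negative limit, without overly bright fluorescence or cell loss, cut at about -3.5 in these data, passing the limit was not always enough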;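 further: z-score of nuclear minus cytoplasmic ring GR-EGFP intensity difference per well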
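medium = tetracycline-free induction medium containing charcoal-stripped FBS | also added = 1.0 µM final dexamethasone stimulus | schedule = 48 h induction, 1 h compound, 30 min dex at 37 °C | technique = fixed, Hoechst-stained cells imaged at 10x for EGFP | measure = GR-EGFP nuclear translocation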
Autophagy mod = autophagy modulators in MEF cells, primary screen, imaging, high-content, MEF GFP-LC3; MEF GFP-LC3 puncta imaging; test concentration mostly 10 µM; calls only at 10 µM (by protocol); hit rate 0.98% among 190,000; AID 463193, 2010;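 active means percentage of spot-positive cells more than 3 SD above its plate mean, without a fluorescence outlier flag or 80% toxicity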;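 further: spot-positive cell cutoff set from DMSO-treated cells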
HCT116 PTEN-null = growth suppression of PTEN-null HCT116, primary screen, cell-based, CellTiter-Glo | viability, % at 10 µM | hit rate 1.2% among 140,000 | HCT116 PTEN-null viability, 60 h; stronger effect = lower value;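 active means viability at or below a set limit, 4 SD under the median of all tested compounds, cut at about 3.7% in these data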;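 further: PTEN knockout HCT116 line with beta catenin targeted HCT116 as companion control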
Active calls of the source: *; i = inactive; x = not tested or not shown; + = active, no number; ! = a repeat was not active. Sampled rows, rich in hits. Any-hit rate of the full collection: about 2.2%.

SMILES	HCT116 bCat-KO	sdo1 growth	Dynein transport	Autophagy mod	HCT116 PTEN-null
Brc1ccccc1-n1nnc(-c2nccs2)n1	x	x	-1.01	i	x
CCn1cc(C(=O)NC(=S)Nc2sc3c(c2C(=O)OC)CCCCCC3)cn1	8.8	-0.34	-0.777	i	2.1*
COCC(=O)Nc1nc2ccc(S(C)(=O)=O)cc2s1	105.9	0.81	2.08	i	99.8
Cc1cccc2sc(N(CCCN(C)C)C(=O)CCc3ccccc3)nc12	1.6*	-1.82	2.57	i	1.9*
CCOc1ccc(NC(=O)CN(C)CC(=O)NC2CCCc3ccccc32)cc1OCC (centres undefined)	98.3	-0.2	1.35	i	95.7
O=c1cc(CSc2nnc(-c3ccco3)o2)c2ccccc2[nH]1	104.7	0.6	-0.185	i	116.7
CCCCCC/C(=N/O)c1ccccn1	4.2*	-2.44	-0.42	x	4.0
CN(C)CCCN1c2ccccc2Sc2ccc(Cl)cc21	1.8*!	-0.16	0.566	i	2.7*!
OC1C2(Cc3ccccc3)CN3CCN(C2)CC1(Cc1ccccc1)C3 (centres undefined)	70.6	1.08	0.77	i	90.3
Oc1[nH]c2c(Cl)cc(Cl)cc2c1N=NC(=S)NCC1CCCO1 (centres undefined)	1.4*	0.49	0.632	i	0.5*
Nc1nsc2ccccc12	4.7*	-2.33	-0.708	i	4.3
CCN(CC)CCCNC(=O)c1cc2c(-c3ccc(Cl)cc3)nn(C)c2s1	0.8*	-0.64	0.856	+	1.6*
COC(=O)c1ccccc1NC(=O)C1CC(=O)N(C2CCCCC2)C1 (centres undefined)	92.6	-0.21	0.689	i	87.7
Cc1cccc(OCCCC(=O)Nc2nc3ccccc3[nH]2)c1	x	x	0.333	+	x
COc1cc(-c2nnc(SCC(=O)Nc3cc(C)on3)n2C)cc(OC)c1O	69.9	0.9	0.161	i	90.1
COC(=O)c1ccc2c(=O)[nH]c(CSc3nc(-c4ccc(F)cc4)cs3)nc2c1	89.3	-0.42	0.041	i	90.0
N=c1c2c(-c3ccccc3)c(-c3ccccc3)n(Cc3ccco3)c2ncn1CCN1CCOCC1	1.2*	-1.37	-0.784	+	1.6*
Cc1ccc(-c2nn(-c3ccccc3)cc2/C=N/NC(=O)c2ccc(Br)o2)cc1	4.2*	0.38	1.34	i	3.8
Cc1nnc(SCC(=O)NC(=O)Nc2ccc3c(c2)OCCO3)s1	x	x	0.487	+	x
O=[N+]([O-])c1ccc(N/N=C\c2cccn2-c2ccccc2)nc1	11.9	-2.16	-0.779	+	x
CC(NCCN(C)C)C(=O)C12CC3CC(CC(C3)C1)C2 (centres undefined)	x	x	2.04	x	x
Cc1ccccc1OCCCC(=O)Nc1nccs1	34.5	-0.34	0.997	i	54.4
Cc1cc(C)c2nc(NNC(=O)c3ccc(S(=O)(=O)N4CCc5ccccc5C4)cc3)sc2c1	4.0*	-1.63	2.68	i	6.5
Cc1ccc(N2CC(C(=O)Nc3nccs3)CC2=O)cc1Cl (centres undefined)	61.5	-0.38	-0.608	+	51.4
CCc1ccc2c(c1)cc(CN(C(=S)Nc1ccccc1)C1CC1)c1nnnn12	82.4	-1.2	x	+	79.5
SMILES	HCT116 bCat-KO	sdo1 growth	Dynein transport	Autophagy mod	HCT116 PTEN-null
N=c1n(Cc2ccc(Cl)cc2)c2ccccc2n1CC(O)COc1ccccc1 (centres undefined)	x	x	-0.0965	i	x
CC1CCCC(NC(=O)C2CCCN2S(=O)(=O)c2cccc3nsnc23)C1C (centres undefined)	61.9	-0.88	0.745	i	73.2
COc1cccc(OCCn2cc(/C=N/NC(=O)c3ccncc3)c3ccccc32)c1	82.9	-0.25	0.23	+	63.7
CCn1ncc(CN2CCCC(C(=O)c3cccc(OC(C)C)c3)C2)c1C (centres undefined)	x	x	-0.359	i	x
COc1ccc(/C=C/C(O)=C2/C(=O)N(C)C3(C)CC2c2ccccc2O3)cc1 (centres undefined)	1.8*	-1.45	-1.06	i	1.4*
C/C(=N\NC(=O)C1COc2ccccc2O1)c1ccccn1 (centres undefined)	5.0*	-1.8	-0.197	i	5.2
O=C(N/N=C/c1c(Nc2cccc(C(F)(F)F)c2)nc2ccccn2c1=O)c1ccccc1	64.3	-1.99	0.557	+	66.3
O=C(Nc1ccc(OCc2ccccc2)cc1)Nc1ccccc1C(=O)NCCCN1CCOCC1	x	x	0.466	x	x
OC1C2CN3CCN(C2)CC1(Cc1ccccc1)C3 (centres undefined)	1.4*	-0.33	0.854	i	0.7*
CC(C)Nc1nc(NC(N)=S)nc(NC(C)C)n1	104.2	0.42	-0.615	i	98.8

High-throughput results from PubChem BioAssay.
